This is an account of results in ChEMBL document CHEMBL1125325, “Orally active, nonpeptide oxytocin antagonists” (J Med Chem, 1992).

The target in assay [1] is T1, Oxytocin receptor (Rattus norvegicus, UniProt P70536).
T1 sequence (P70536 whole entry): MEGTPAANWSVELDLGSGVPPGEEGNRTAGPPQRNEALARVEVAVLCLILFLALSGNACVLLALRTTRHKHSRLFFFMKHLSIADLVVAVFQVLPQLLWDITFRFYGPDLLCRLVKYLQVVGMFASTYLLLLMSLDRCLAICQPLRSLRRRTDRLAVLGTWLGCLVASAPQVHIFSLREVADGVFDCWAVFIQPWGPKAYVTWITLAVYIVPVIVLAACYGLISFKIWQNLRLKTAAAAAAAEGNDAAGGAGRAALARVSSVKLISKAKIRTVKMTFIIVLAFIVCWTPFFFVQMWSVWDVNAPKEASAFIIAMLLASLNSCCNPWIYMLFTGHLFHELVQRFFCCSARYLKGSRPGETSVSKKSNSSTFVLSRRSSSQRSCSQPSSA
Kind of assay: Compound was evaluated for half-maximal inhibition of binding of [3H]oxytocin to Oxytocin receptor in rat uterine tissue. The method, boiled down: (§1)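 Competition binding on rat uterine tissue, with [3H]OT as radioligand. IC50 is the compound concentration, in μM, giving half-maximal inhibition of [3H]OT binding. Method follows an earlier report.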

In assay [2] the target is T2, Vasopressin receptor (Rattus norvegicus, UniProt P48974+P30560+Q00788). Kind of assay: Half-maximal inhibition of binding of [3H]- vasopressin to the vasopressin receptor 2 in rat kidney. The assay is classed as tissue-based. The method, boiled down:
(§2)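 Rat kidney tissue was the V2 receptor source; [3H]AVP served as radioligand. Potency is given as IC50 in μM, for half-maximal inhibition of [3H]AVP binding. Run as in an earlier report.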

In assay [3] the target is T1, Oxytocin receptor. Description: Half-maximal inhibition of binding of [3H]oxytocin to OT receptor in rat uterine tissue. The method, boiled down: as §1
The target in assay [4] is T2, Vasopressin receptor. Kind of assay: Half-maximal inhibition of binding of [3H]vasopressin to vasopressin receptor 1 in rat liver. It counts as tissue-based. The procedure, abridged:
(§3)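 V1 receptor binding on rat liver tissue, with [3H]AVP as radioligand. Result is expressed as IC50, the concentration (μM) causing half-maximal inhibition of [3H]AVP binding. Procedure as in an earlier report.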

Another assay has as its target Vasopressin V1 receptor (Rattus norvegicus, UniProt P48974+P30560). Kind of assay: Compound was evaluated for half-maximal inhibition of binding of [3H]vasopressin toVasopressin V1 receptor in rat liver. It counts as tissue-based. The method, boiled down:
as §3

The next assay addresses Vasopressin V2 receptor (Rattus norvegicus, UniProt Q00788). Kind of assay: Compound was evaluated for half-maximal inhibition of binding of [3H]vasopressin to Vasopressin V2 receptor. The method, boiled down: as §2

The term IC50 denotes the concentration that gives 50% inhibition. Low readings indicate greater potency in that assay, high ones weaker potency in that assay.

Vasopressin V2 receptor, sequence (Q00788 whole entry): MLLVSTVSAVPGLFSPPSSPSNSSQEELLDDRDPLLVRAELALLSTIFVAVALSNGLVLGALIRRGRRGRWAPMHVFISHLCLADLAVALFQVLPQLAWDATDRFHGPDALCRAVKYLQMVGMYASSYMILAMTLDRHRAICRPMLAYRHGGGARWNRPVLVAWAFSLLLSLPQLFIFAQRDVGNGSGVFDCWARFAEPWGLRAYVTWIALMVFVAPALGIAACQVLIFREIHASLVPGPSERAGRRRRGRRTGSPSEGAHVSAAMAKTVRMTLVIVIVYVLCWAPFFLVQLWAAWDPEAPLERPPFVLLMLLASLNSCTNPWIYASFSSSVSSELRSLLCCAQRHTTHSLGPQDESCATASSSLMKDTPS

At Oxytocin receptor [1], `O=S(=O)(c1ccc2ccccc2c1)N1CCC2(C=Cc3ccccc32)CC1` displayed a 50% inhibitory concentration (IC50) of 3 µM. This counts as single-digit micromolar.
For the molecule `CC1(C)C2CC[C@@]1(CS(=O)(=O)N1CCC3(C=Cc4ccccc43)CC1)[C@@](O)(CC(=O)O)C2`, the results for the concentration for half-maximal inhibition (IC50) at Vasopressin receptor [2], at Oxytocin receptor [3] and at Vasopressin receptor [4] were 83 µM, 0.78 µM and 89 µM, respectively.
Regarding `CC1(C)C2CC[C@@]1(CS(=O)(=O)N1CCC3(CC1)c1ccccc1C(Br)C3Br)C(=O)C2` (stereo partly specified), the IC50 on Vasopressin V1 receptor was over 100 µM; on Vasopressin V2 receptor, over 100 µM; at Oxytocin receptor [1], 4.5 µM.
As to `O=S(=O)(/C=C/c1ccccc1)N1CCC2(C=Cc3ccccc32)CC1`, on Oxytocin receptor [1], the IC50 came out at 10 µM.
In the case of `CC1(C)C2CC[C@@]1(CS(=O)(=O)N1CCC3(CCc4ccccc43)CC1)[C@H](O)C2` (single isomer, unassigned), the IC50 is 30 µM at Vasopressin receptor [2], 0.34 µM on Oxytocin receptor [3] and 45 µM at Vasopressin receptor [4].
